In brackets after ≈: the same amount, converted by molar mass.
Assays:
[1] = target: Protease (Human immunodeficiency virus 1) (UniProt Q9YQ12); assay: Inhibition of HIV1 recombinant protease at 50 nM after 15 mins by fluorescence assay
Summary of the method: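 Recombinant HIV-1 protease was assayed in MES–NaOH pH 5.5 with DTT, EDTA and NaCl, with inhibitor at 50 nM final (500 nM DMSO stock). The substrate was H-Lys-Ala-Arg-Val-Tyr-Phe(p-NO2)-Glu-Ala-Nle-NH2, and the reaction ran 15 min at 37 °C. It was stopped with 1 N HCl. The N-terminal fragment was quantified by RP-HPLC with fluorescence at ex 275/em 305 nm.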

[2] = system: Human immunodeficiency virus 1; assay: Antiviral activity against HIV1 3B infected in human MT4 cells assessed as inhibition of virus-induced cytopathic effect after 5 days by MTT assay; format: functional, organism-based; settings: Human immunodeficiency virus 1, 3B, MT4, 120 h
Summary of the method: (§1)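 HIV-1 (IIIB or pNL4-3) inoculated into MT-4 cells. Cultures were treated with an equal volume of a 1% DMSO solution of compound at several concentrations plus 10% fetal bovine serum, then incubated 5 days at 37 °C in CO2, in triplicate. After MTT, optical density gave the percent cytopathic effect reduction. EC50 was fitted to a median-effect equation.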

[3] = system: Human immunodeficiency virus 1; assay: Antiviral activity against HIV1 pNL4-3 infected in human MT4 cells assessed as inhibition of virus-induced cytopathic effect after 5 days by MTT assay; format: functional, organism-based; settings: Human immunodeficiency virus 1, pNL4-3, MT4, 120 h; summary of the method: as §1
[4] = system: Human immunodeficiency virus 1; assay: Antiviral activity against HIV1 3B infected in human MT4 cells assessed as inhibition of virus-induced cytopathic effect after 5 days by MTT assay in absence of human serum; format: functional, organism-based; settings: Human immunodeficiency virus 1, 3B, MT4, 120 h; summary of the method: as §1
[5] = system: Human immunodeficiency virus 1; assay: Antiviral activity against HIV1 3B infected in human MT4 cells assessed as inhibition of virus-induced cytopathic effect after 5 days by MTT assay in presence of 50% human serum; format: functional, organism-based; settings: Human immunodeficiency virus 1, 3B, MT4, 120 h
Summary of the method: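 MT-4 cells were infected with wild-type HIV-1 (IIIB or pNL4-3) in the presence of 50% human serum. Compound was added at several concentrations from a 1% DMSO solution, and cells were incubated 5 days at 37 °C in triplicate. Cytopathic effect reduction was read by MTT optical density, and EC50 was derived from a median-effect equation fit.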

[6] = system: Human immunodeficiency virus 1; assay: Ratio of EC50 for HIV1 3B infected in human MT4 cells in presence of 50% human serum to EC50 for HIV1 3B infected in human MT4 cells in absence of human serum; format: functional
[7] = Aqueous solubility in 0.1% TFA after 30 mins by RP-HPLC analysis; format: physicochemical; settings: 0.1% TFA in water
[8] = system: Human immunodeficiency virus 1; assay: Antiviral activity against indinavir-resistant HIV1 harboring L10R/M46I/L63P/V82T/I84V mutant protease infected in human MT4 cells assessed as inhibition of virus-induced cytopathic effect after 5 days by MTT assay; format: functional, organism-based; settings: Human immunodeficiency virus 1, MT4, 120 h
Summary of the method: (§2)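 MT-4 cells inoculated with HIV-1 wild-type pNL4-3 or indinavir-resistant IND-R, then given an equal volume of compound in 1% DMSO at several concentrations with 10% fetal bovine serum. Incubated 5 days at 37 °C in CO2, in triplicate. MTT read-out by optical density gave percent cytopathic-effect reduction; EC50 was fitted to a median-effect equation.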

[9] = system: Human immunodeficiency virus 1; assay: Fold resistance, ratio of EC50 for indinavir-resistant HIV1 harboring L10R/M46I/L63P/V82T/I84V mutant protease infected in human MT4 cells to EC50 for HIV1 pNL4-3 infected in human MT4 cells; format: functional; summary of the method: as §2
[10] = target: Protease (Human immunodeficiency virus 1) (UniProt Q9YQ12); assay: Inhibition of HIV1 recombinant protease at 1 nM after 3 hrs by fluorescence assay

Protease (Human immunodeficiency virus 1), sequence (Q9YQ12 as listed by the source): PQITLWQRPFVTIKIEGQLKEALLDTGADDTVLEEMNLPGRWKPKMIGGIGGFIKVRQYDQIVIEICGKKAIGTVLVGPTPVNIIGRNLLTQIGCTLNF

Row | inhibition [1] | inhibition [10] | Compound | EC50 [2] | EC50 [3] | EC50 [4] | EC50 [5] | Ratio EC50 [6] | solubility at 0.5 h [7] | EC50 [8] | Ratio EC50 [9]
1 | 52% |  | Cc1c(O)cccc1C(=O)N[C@@H](Cc1ccccc1)[C@H](O)C(=O)N1CSC(C)(C)[C@H]1C(=O)N[C@H](C)c1ccccc1 | 617 nM |  |  |  |  |  |  | 
2 | 91% |  | Cc1cc(N)cc(C)c1OCC(=O)N[C@@H](Cc1ccccc1)[C@H](O)C(=O)N1CSC(C)(C)[C@H]1C(=O)NC/C=C\CO |  |  | 184 nM | 433 nM | 2.3 | 9320 µg/mL (≈ 15.9 mM) |  | 
3 | 94% |  | Cc1c(O)cccc1C(=O)N[C@@H](Cc1ccccc1)[C@H](O)C(=O)N1CSC(C)(C)[C@H]1C(=O)NC/C=C\CO | 1200 nM |  |  |  |  |  |  | 
4 | 97% | 53% | Cc1c(F)cccc1CNC(=O)[C@H]1N(C(=O)[C@@H](O)[C@H](Cc2ccccc2)NC(=O)c2cccc(O)c2C)CSC1(C)C | 56 nM |  |  |  |  |  |  | 
5 | 92% |  | Cc1c(O)cccc1C(=O)N[C@@H](Cc1ccccc1)[C@H](O)C(=O)N1CSC(C)(C)[C@H]1C(=O)N[C@H]1c2ccccc2C[C@H]1O | 100 nM |  |  |  |  |  |  | 
6 | 95% | 31% | Cc1c(O)cccc1C(=O)N[C@@H](Cc1ccccc1)[C@H](O)C(=O)N1CSC(C)(C)[C@H]1C(=O)N[C@@H](C)c1ccccc1 | 79 nM |  |  |  |  |  |  | 
7 | 91% |  | Cc1cccc(C)c1OCC(=O)N[C@@H](Cc1ccccc1)[C@H](O)C(=O)N1CSC(C)(C)[C@H]1C(=O)NC(C)(C)C |  |  | 1290 nM | 4500 nM |  |  |  | 
8 | 91% | 24% | Cc1c(O)cccc1C(=O)N[C@@H](Cc1ccccc1)[C@H](O)C(=O)N1CSC(C)(C)[C@H]1C(=O)NCc1c(F)cccc1F | 51 nM |  |  |  |  |  |  | 
9 | 99% | 77% | Cc1cccc(Cl)c1CNC(=O)[C@H]1N(C(=O)[C@@H](O)[C@H](Cc2ccccc2)NC(=O)c2cccc(O)c2C)CSC1(C)C | 32 nM |  |  |  |  |  |  | 
10 | 64% |  | CCNC(=O)[C@H]1N(C(=O)[C@@H](O)[C@H](Cc2ccccc2)NC(=O)c2cccc(O)c2C)CSC1(C)C | 182 nM |  |  |  |  |  |  | 
11 | 76% |  | Cc1c(O)cccc1C(=O)N[C@@H](Cc1ccccc1)[C@H](O)C(=O)N1CSC(C)(C)[C@H]1C(=O)NC1CCCCCC1 | 332 nM |  |  |  |  |  |  | 
12 | 88% |  | CCCNC(=O)[C@H]1N(C(=O)[C@@H](O)[C@H](Cc2ccccc2)NC(=O)c2cccc(O)c2C)CSC1(C)C | 91 nM |  |  |  |  |  |  | 
13 |  |  | Cc1cc(N)cc(C)c1OCC(=O)N[C@@H](Cc1ccccc1)[C@H](O)C(=O)N1CSC(C)(C)[C@H]1C(=O)N[C@H]1c2ccccc2C[C@H]1O |  | 450 nM | 357 nM | 1500 nM | 4.2 | 3740 µg/mL (≈ 5.78 mM) | 1420 nM | 3.2
14 | 85% |  | Cc1ccccc1CNC(=O)[C@H]1N(C(=O)[C@@H](O)[C@H](Cc2ccccc2)NC(=O)COc2c(C)cc(N(C)C)cc2C)CSC1(C)C |  |  | 758 nM | 3900 nM | 5.1 | 3830 µg/mL (≈ 5.92 mM) |  | 
15 | 98% | 66% | Cc1c(O)cccc1C(=O)N[C@@H](Cc1ccccc1)[C@H](O)C(=O)N1CSC(C)(C)[C@H]1C(=O)NCc1c(Cl)cccc1Cl | 39 nM |  |  |  |  |  |  | 
16 | 65% |  | Cc1c(O)cccc1C(=O)N[C@@H](Cc1ccccc1)[C@H](O)C(=O)N1CSC(C)(C)[C@H]1C(=O)NC1CCC1 | 119 nM |  |  |  |  |  |  | 
17 |  |  | Cc1cccc(C)c1OCC(=O)N[C@@H](Cc1ccccc1)[C@@H](O)C[C@H](Cc1ccccc1)NC(=O)[C@H](C(C)C)N1CCCNC1=O [LOPINAVIR] | 30 nM | 16 nM |  |  |  |  | 385 nM | 24
18 | 85% |  | CNc1cc(C)c(OCC(=O)N[C@@H](Cc2ccccc2)[C@H](O)C(=O)N2CSC(C)(C)[C@H]2C(=O)NCc2ccccc2C)c(C)c1 |  |  | 191 nM | 560 nM | 2.9 | 2990 µg/mL (≈ 4.72 mM) |  | 
19 | 66% |  | Cc1c(O)cccc1C(=O)N[C@@H](Cc1ccccc1)[C@H](O)C(=O)N1CSC(C)(C)[C@H]1C(=O)N[C@@H]1c2ccccc2C[C@@H]1O | 550 nM |  |  |  |  |  |  | 
20 | 91% |  | Cc1c(O)cccc1C(=O)N[C@@H](Cc1ccccc1)[C@H](O)C(=O)N1CSC(C)(C)[C@H]1C(=O)N[C@@H]1CCc2ccccc21 | 353 nM |  |  |  |  |  |  | 
21 | 95% |  | Cc1cc(N)cc(C)c1OCC(=O)N[C@@H](Cc1ccccc1)[C@H](O)C(=O)N1CSC(C)(C)[C@H]1C(=O)NCc1c(Cl)cccc1Cl |  |  | 158 nM | 648 nM | 4.1 | 1180 µg/mL (≈ 1.75 mM) |  | 
22 | 97% |  | Cc1c(O)cccc1C(=O)N[C@@H](Cc1ccccc1)[C@H](O)C(=O)N1CSC(C)(C)[C@H]1C(=O)N[C@H]1CCc2ccccc21 | 73 nM |  |  |  |  |  |  | 

Row | Compound | inhibition [1] | inhibition [10] | EC50 [2] | EC50 [3] | EC50 [4] | EC50 [5] | Ratio EC50 [6] | solubility at 0.5 h [7] | EC50 [8] | Ratio EC50 [9]
23 | Cc1cccc(C)c1CNC(=O)[C@H]1N(C(=O)[C@@H](O)[C@H](Cc2ccccc2)NC(=O)COc2c(C)cc(N)cc2C)CSC1(C)C | 99% |  |  | 122 nM | 41 nM | 150 nM | 3.6 | 1250 µg/mL (≈ 1.98 mM) | 409 nM | 3.4
24 | Cc1c(O)cccc1C(=O)N[C@@H](Cc1ccccc1)[C@H](O)C(=O)N1CSC(C)(C)[C@H]1C(=O)NCc1c(F)cccc1Cl | 97% | 50% | 32 nM | 25 nM |  |  |  |  | 157 nM | 6.3
25 | C=CCNC(=O)[C@H]1N(C(=O)[C@@H](O)[C@H](Cc2ccccc2)NC(=O)COc2c(C)cc(N)cc2C)CSC1(C)C | 91% |  |  | 54 nM | 66 nM | 284 nM | 4.3 | 12800 µg/mL (≈ 23.1 mM) | 470 nM | 8.7
26 | Cc1cc(N)cc(C)c1OCC(=O)N[C@@H](Cc1ccccc1)[C@H](O)C(=O)N1CSC(C)(C)[C@H]1C(=O)N[C@H]1CCc2ccccc21 | 97% |  |  | 48 nM | 32 nM | 241 nM | 7.5 | 1710 µg/mL (≈ 2.71 mM) | 416 nM | 8.7
27 | Cc1cc(N)cc(C)c1OCC(=O)N[C@@H](Cc1ccccc1)[C@H](O)C(=O)N1CSC(C)(C)[C@H]1C(=O)NC(C)(C)C | 92% |  |  | 280 nM | 132 nM | 601 nM | 4.5 | 6020 µg/mL (≈ 10.5 mM) | 2030 nM | 7.3
28 | Cc1ccccc1CNC(=O)[C@H]1N(C(=O)[C@@H](O)[C@H](Cc2ccccc2)NC(=O)COc2c(C)cc(N)cc2C)CSC1(C)C | 98% |  |  | 103 nM | 83 nM | 249 nM | 3 | 2640 µg/mL (≈ 4.27 mM) | 568 nM | 5.5
29 | Cc1cc(N)cc(C)c1OCC(=O)N[C@@H](Cc1ccccc1)[C@H](O)C(=O)N1CSC(C)(C)[C@H]1C(=O)NC1CCCC1 | 90% |  |  | 620 nM | 373 nM | 1900 nM | 5 | 7480 µg/mL (≈ 12.8 mM) | 3010 nM | 4.9
30 | Cc1c(O)cccc1C(=O)N[C@@H](Cc1ccccc1)[C@H](O)C(=O)N1CSC(C)(C)[C@H]1C(=O)NC1CCCCC1 | 86% |  | 207 nM | 240 nM |  |  |  |  | 1730 nM | 7.2
31 | Cc1c(O)cccc1C(=O)N[C@@H](Cc1ccccc1)[C@H](O)C(=O)N1CSC(C)(C)[C@H]1C(=O)NC1CCCC1 | 94% |  | 125 nM | 290 nM |  |  |  |  | 2200 nM | 7.6
32 | C=CCNC(=O)[C@H]1N(C(=O)[C@@H](O)[C@H](Cc2ccccc2)NC(=O)c2cccc(O)c2C)CSC1(C)C | 93% |  | 123 nM | 141 nM |  |  |  |  | 173 nM | 1.2
33 | C#CCNC(=O)[C@H]1N(C(=O)[C@@H](O)[C@H](Cc2ccccc2)NC(=O)c2cccc(O)c2C)CSC1(C)C | 90% |  | 110 nM | 558 nM |  |  |  |  | 1930 nM | 3.5

From ChEMBL document CHEMBL1154734, “Small-sized human immunodeficiency virus type-1 protease inhibitors containing allophenylnorstatine to explore the S2' pocket” (J Med Chem, 2009)
